How the values were obtained:
[1] = system: humans; settings: TRPV1 antagonist; cited from earlier work
[2] = system: primary neonatal cardiomyocytes (PNCMs); assay: Live cell imaging of mitochondrial membrane potential under normoxia; assay type: cell-based, rat
Method in brief: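 Neonatal rat cardiomyocytes (pups 1–3 days old) were plated on glass coverslips at 150 000 cells per dish. Cells were loaded with TMRE 150 nmol/L for 30 min at 37°C, then washed. Imaging was single-cell in a chamber at 37°C, 5% pco₂ and 21% po₂. Inhibitor (1 μmol/L) was added 10 min before the TRPV1 agonist (1 μmol/L). Images were taken every 5 min over 30 min and normalized to baseline (=1). n=3 biological replicates.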

[3] = system: Male Sprague‐Dawley rats; assay: In vivo myocardial infarction rodent model; parameters: species or system rat
[4] = system: isolated rat hearts; assay: Isolated heart model of ischemia–reperfusion injury; settings: capsaicin 0.1 μmol/L, unpaced hearts, vs vehicle DMSO; n=4

**Q.** For CC(=O)Nc1nc2c(Oc3cc(-c4ccc(C(F)(F)F)cc4)ncn3)cccc2s1 [AMG517], which “Body temperature effect in humans” value [1] is on record?
**A.** caused sudden hyperthermia in humans that persisted for days

**Q.** Which “Mitochondrial membrane potential (TMRE fluorescence)” value ([2]; capsaicin 0.1–10 μmol/L, 30 min, normoxia, 3 biological replicates) does the source give for COc1cc(CNC(=O)CCCC/C=C/C(C)C)ccc1O [CAP, capsaicin] here?
**A.** decreased mitochondrial membrane potential

**Q.** And the “Change in heart rate after CAP administration” value ([3]; CAP 0.1-3.0 mg/kg iv, n=6 per group)?
**A.** increased heart rate when given intravenously

**Q.** And the “infarct size reduction compared with control” value ([3]; given 5 minutes before reperfusion (CAP 0.3, CsA 2.5, V1‐cal 1 mg/kg iv))?
**A.** 27%

**Q.** And the “Heart rate during first 15 minutes of infusion” value [4]?
**A.** increased heart rate during the first 15 minutes of infusion

**Q.** For Oc1cc2c(cc1O)CN(C(=S)NCCc1ccc(Cl)cc1)CCC2 [CPZ, capsazepine], which “Effect on capsaicin-induced change in mitochondrial membrane potential (TMRE)” value ([2]; CPZ 1 μmol/L or CsA 1 μmol/L 10 minutes prior to CAP 1 μmol/L, n=3) is on record?
**A.** blocked

**Q.** What about the “Effect on heart rate change afforded by capsaicin” value ([3]; CPZ 3 mg/kg or CsA 2.5 mg/kg before capsaicin 0.3 mg/kg) of the same compound?
**A.** reduced the change in heart rate

— publication PMC5079036 (Journal of the American Heart Association: Cardiovascular …, 2016)
